According to ChEMBL document CHEMBL1949504, “Synthesis and anti-leishmanial activity of 5-(5-nitrofuran-2-yl)-1,3,4-thiadiazol-2-amines containing N-[(1-benzyl-1H-1,2,3-triazol-4-yl)methyl] moieties” (Eur J Med Chem, 2012):
Activity calls are given as the source filed them. No cut-off for these calls is given here.

How the values were obtained:
Format in all cases: functional, organism-based
Leishmania major [1] = experiment: Antileishmanial activity against promastigotes of Leishmania major […] by MTT assay
Summary of the method: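 Promastigotes of L. major vaccine strain MRHO/IR/75/ER were used. Two or more independent experiments were run in triplicate. IC50 was obtained by linear regression and reported as the mean. Meglumine antimonate served as the standard drug.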

Leishmania major [2] = experiment: Antiamastigote activity against Leishmania major MHOM/1L/80/ER amastigotes infected in mouse primary peritoneal macrophages assessed as percentage of macrophage infectivity after 24 hrs using Giemsa staining
Summary of the method: (§1)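 Mouse peritoneal macrophages on glass coverslips at 1 × 10^6/well were infected for 2 h with stationary-phase promastigotes in RPMI (2 × 10^6/well, 3 parasites per macrophage). Extracellular parasites were washed off, then compound-containing medium was added for 24 h. Cells were methanol-fixed and Giemsa-stained, with 100 cells counted per well. Two experiment sets were run.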

Leishmania major [3] = experiment: Antiamastigote activity against Leishmania major MHOM/1L/80/ER amastigotes infected in mouse primary peritoneal macrophages assessed as infectivity index after 24 hrs using Giemsa staining
Summary of the method: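 Macrophage infection and treatment were as for the amastigote counts: 1 × 10^6 peritoneal macrophages/well, infected 2 h at 3 promastigotes per cell, washed, then drug exposure for 24 h. Giemsa staining after methanol fixation, 100 cells examined per well. Infectivity index = % macrophages with at least one intracellular parasite × mean parasites per infected macrophage. Two experiment sets.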

Leishmania major [4] = experiment: Antiamastigote activity against Leishmania major MHOM/1L/80/ER amastigotes infected in mouse primary peritoneal macrophages assessed as decrease in number of intracellular amastigotes per macrophage after 24 hrs using Giemsa staining; summary of the method: as §1

| Molecule | IC50 (Leishmania major [1]; Leishmania major) [µM] | Activity (Leishmania major [2]) | Activity (Leishmania major [3]) | Activity (Leishmania major [4]) | IC50 (Leishmania major [1]) [µM] |
| --- | --- | --- | --- | --- | --- |
| Cc1ccc(Cn2cc(CNc3nnc(-c4ccc([N+](=O)[O-])o4)s3)nn2)cc1 | 12.2 | Active | Active | Active |  |
| O=[N+]([O-])c1ccc(-c2nnc(NCc3cn(Cc4ccccc4F)nn3)s2)o1 | 19 | Active | Active | Active |  |
| O=[N+]([O-])c1ccc(-c2nnc(NCc3cn(Cc4ccc(Cl)cc4Cl)nn3)s2)o1 | 19.9 | Active | Active | Active |  |
| O=[N+]([O-])c1ccc(-c2nnc(NCc3cn(Cc4ccc(Cl)cc4)nn3)s2)o1 | 88.8 |  |  |  |  |
| Cc1ccccc1Cn1cc(CNc2nnc(-c3ccc([N+](=O)[O-])o3)s2)nn1 | 25.2 |  |  |  |  |
| MEGLUMINE ANTIMONATE |  |  |  |  | 68300 |
| O=[N+]([O-])c1ccc(-c2nnc(NCc3cn(Cc4ccc(Cl)c(Cl)c4)nn3)s2)o1 | 132 |  |  |  |  |
| O=[N+]([O-])c1ccc(-c2nnc(NCc3cn(Cc4ccccc4)nn3)s2)o1 | 19.6 | Active | Active | Active |  |
| O=[N+]([O-])c1ccc(-c2nnc(NCc3cn(Cc4cccc(Cl)c4)nn3)s2)o1 | 108 |  |  |  |  |
| O=[N+]([O-])c1ccc(-c2nnc(NCc3cn(Cc4c(F)cccc4Cl)nn3)s2)o1 | 17.4 | Active | Active | Active |  |
| Cc1cccc(Cn2cc(CNc3nnc(-c4ccc([N+](=O)[O-])o4)s3)nn2)c1 | 21.9 | Active | Active | Active |  |
| O=[N+]([O-])c1ccc(-c2nnc(NCc3cn(Cc4ccccc4Cl)nn3)s2)o1 | 18.9 | Active | Active | Active |  |
| O=[N+]([O-])c1ccc(-c2nnc(NCc3cn(Cc4cccc(Cl)c4Cl)nn3)s2)o1 | 104 |  |  |  |  |
| O=[N+]([O-])c1ccc(-c2nnc(NCc3cn(Cc4ccc(F)cc4)nn3)s2)o1 | 21.4 | Active | Active | Active |  |
| O=[N+]([O-])c1ccc(Cn2cc(CNc3nnc(-c4ccc([N+](=O)[O-])o4)s3)nn2)cc1 | 32.7 |  |  |  |  |
